Assays:
[1] = Inhibitory activity against growth of WI-L2 human leukemic cells; conditions: WIL2
L1210 = assay: Inhibitory activity against growth of L1210 murine leukemic cells; format: functional, cell-based; conditions: Mus musculus
Outline: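 Growth inhibition was measured by an adapted tetrazolium salt method after 48-h exposure. Cells were grown in RPMI 1640 with 10% fetal bovine serum plus antibiotics. Results are expressed as IC50.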

Dihydrofolate reductase = molecular target: T1, Dihydrofolate reductase (Homo sapiens, UniProt P00374); assay: Inhibition of dihydrofolate reductase(DHFR) enzyme from human leukemic lymphoblasts.
T1 sequence (P00374 whole entry): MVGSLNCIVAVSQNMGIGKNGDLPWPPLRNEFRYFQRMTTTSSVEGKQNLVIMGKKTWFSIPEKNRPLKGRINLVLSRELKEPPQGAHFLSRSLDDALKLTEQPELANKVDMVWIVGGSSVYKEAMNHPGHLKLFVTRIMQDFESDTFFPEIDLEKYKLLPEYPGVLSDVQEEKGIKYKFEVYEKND
Outline: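 Spectrophotometric read-out at 340 nm. Enzyme was DHFR purified from human leukemic lymphoblasts (WI-L2/M4).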

Compound	IC50 [1]	IC50 (L1210)	IC50 (Dihydrofolate reductase)
NCCCC(NC(=O)c1ccc(NCc2cnc3nc(N)nc(N)c3n2)cc1)C(=O)O (centres undefined)	2600 nM		
NCCCC(NC(=O)c1ccc(NCc2ccc3nc(N)nc(N)c3c2)cc1)C(=O)O (centres undefined)	180 nM	280 nM	
CN(Cc1cnc2nc(N)nc(N)c2n1)c1ccc(C(=O)NC(CCCNCC(=O)O)C(=O)O)cc1 (centres undefined)	4300 nM	1100 nM	50 nM
NCCCC(NC(=O)c1ccc(NCc2cnc3nc(N)nc(O)c3c2)cc1)C(=O)O (centres undefined)		> 5000 nM	
NCCCC(NC(=O)c1ccc(NCc2ccc3nc(N)nc(N)c3n2)cc1)C(=O)O (centres undefined)		660 nM	

More lines, now with the values ahead:

IC50 [1]	IC50 (L1210)	IC50 (Dihydrofolate reductase)	Compound
860 nM	1400 nM	27 nM	NCCCC(NC(=O)c1ccc(NCc2cnc3nc(N)nc(N)c3c2)cc1)C(=O)O (centres undefined)
	> 5000 nM	750 nM	NCCCC(NC(=O)c1ccc(NCc2ccc3nc(N)nc(O)c3c2)cc1)C(=O)O (centres undefined)
		160 nM	CN(Cc1cnc2nc(N)nc(N)c2n1)c1ccc(C(=O)NC(CCCN)C(=O)O)cc1 (centres undefined)

— ChEMBL document CHEMBL1125675, “Synthesis and in vitro biological activity of new deaza analogues of folic acid, aminopterin, and methotrexate with an L-ornithine side chain” (J Med Chem, 1991)
